An excerpt weighted towards active compounds, which were near 2.5% of everything screened.
Efflux pump inh – inhibitors of Candida efflux pumps in yeast, primary screen, S. cerevisiae, Nile Red, multiplex; S. cerevisiae Candida pump triplex; inhibition, % at 10 µM; hit rate 0.44% among 330,000; AID 485275, 2010;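 active = plate passing quality check with inhibition over a set limit, or well fluorescence over plate mean plus 4 SD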;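 also: Nile Red retained in pooled yeast measured as flow cytometry median fluorescence; 0% = buffer negative control and 100% = Enniatin B positive control; higher means more Nile Red kept so more efflux inhibition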
MEKK2wt PB1 HTS – modulators of MEK5 binding to wildtype MEKK2, primary screen, biochemical, multiplex bead flow cytometry, Alexa488-MEK5. Mitogen-activated protein kinase kinase kinase 2 (Homo sapiens), Q9Y2U5. Alexa488-MEK5 binding to MEKK2 WT; actives lie on both sides. binding response (% of control), % at 10 µM. hit rate 1.1% among 290,000. AID 1531, 2009; in the data active = binding response below about 67% or above about 130%
MEKK3 PB1 HTS – modulators of MEKK3-MEK5 PB1 binding, primary screen, biochemical, wildtype MEKK3, multiplex bead flow cytometry, Alexa488-MEK5; bead-based flow cytometry, Alexa488-MEK5 binding to MEKK3; actives lie on both sides; 0 = blocked by unlabeled MEK5, 100 = vehicle; hit rate 1.4% among 290,000; binding response (% of control), % at 10 µM; Mitogen-activated protein kinase kinase kinase 3 (Homo sapiens), Q99759;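 active = binding response more than 3 SD above or below the average of its plate-row segment, actives on both sides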;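 also: Alexa488 bead fluorescence after subtracting the streptavidin-only scavenger bead signal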
ABCG2 block – ABCG2 efflux pump inhibitors, primary screen, multiplex with ABCB1, IgMXP3 cells, flow cytometry; inhibition, % at 6.6 µM; Broad substrate specificity ATP-binding cassette transporter ABCG2 (Homo sapiens), Q9UNQ0; hit rate 0.1% among 190,000; JC-1 efflux;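 active = inhibition above 80%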;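 also: 0% = DMSO and 100% = nicardipine control wells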
Target sequence (Q9UNQ0 whole entry, looked up): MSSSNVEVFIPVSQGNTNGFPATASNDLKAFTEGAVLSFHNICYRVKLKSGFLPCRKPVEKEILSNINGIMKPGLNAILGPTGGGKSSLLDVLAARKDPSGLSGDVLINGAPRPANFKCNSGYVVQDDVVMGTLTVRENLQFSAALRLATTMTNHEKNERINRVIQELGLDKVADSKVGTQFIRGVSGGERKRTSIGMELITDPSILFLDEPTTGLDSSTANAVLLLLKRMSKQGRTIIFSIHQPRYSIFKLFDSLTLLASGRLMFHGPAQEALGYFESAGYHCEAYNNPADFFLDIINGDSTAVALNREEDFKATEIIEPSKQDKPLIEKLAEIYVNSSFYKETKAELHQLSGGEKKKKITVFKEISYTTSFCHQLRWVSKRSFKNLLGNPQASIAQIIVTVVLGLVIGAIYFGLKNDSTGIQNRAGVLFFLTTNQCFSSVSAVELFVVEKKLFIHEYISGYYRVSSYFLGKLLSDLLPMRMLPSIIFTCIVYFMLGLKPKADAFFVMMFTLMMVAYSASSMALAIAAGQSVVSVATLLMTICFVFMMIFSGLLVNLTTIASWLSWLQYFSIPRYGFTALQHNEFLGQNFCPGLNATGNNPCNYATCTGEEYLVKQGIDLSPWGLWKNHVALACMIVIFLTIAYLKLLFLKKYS
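Assay system – ABCG2 IgMXP3 and barcoded ABCB1 CCRF-Adr cell mix · Input – 3 million cells/mL in well · Reagent – JC-1 fluorescent substrate · Compound – single test compound dose, 6.6 µM final · Timing – 10 min exposure at 25 °C with rotation, no wash · Detection – flow cytometry of retained JC-1 fluorescence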
MEKK2mut PB1 HTS – MEK5 binding signal on mutant MEKK2 PB1, primary screen, biochemical, multiplex bead flow cytometry, Alexa488-MEK5; Alexa488-MEK5 binding to MEKK2 mutant; percent response, % at 10 µM; hit rate 0.35% among 290,000; AID 1530, 2009; in the data active = percent response above about 24%, passing the limit was not always enough
ABCB1 block – ABCB1 efflux pump inhibitors, primary screen, cell-based, multiplex, flow cytometry, ABCG2 counter-screen; ATP-dependent translocase ABCB1 (Homo sapiens), P08183; CCRF-Adr cells, JC-1 efflux; inhibition, % at 6.6 µM; hit rate 0.067% among 190,000; AID 1326, 2008; in the data active = inhibition above about 40%;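 also: 0% = vehicle and 100% = reference inhibitor; higher value means more JC-1 retained so stronger ABCB1 efflux block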
Yeast cmpd fluor – compound fluorescence in yeast efflux pump counter-screen; shares compounds with Efflux pump inh; S. cerevisiae AD/pABC3, flow cytometry; fluorescence ratio to DMSO, % at 10 µM; hit rate 4% among 1,700; AID 588517;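 active = fluorescence ratio to DMSO above its plate's cutoff, the plate mean ratio plus 5 SD, cut at about 210% in these data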;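 also: unstained yeast with no Nile Red so the signal is compound autofluorescence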
Mdr1 pump inh – inhibitors of Candida albicans Mdr1 efflux, confirmation, flow cytometry, singleplex, Cherry Pick1 set. shares compounds with Efflux pump inh. S. cerevisiae AD/CaMDR1, Nile Red efflux. inhibition, % at 10 µM. hit rate 1% among 1,700; in the data active = inhibition above about 26%;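 also: 0% = DMSO vehicle and 100% = reference inhibitor; higher means more Nile Red retained so more efflux inhibition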
CaCdr2 efflux inh – inhibitors of Candida albicans Cdr2 efflux pump, confirmation, S. cerevisiae AD/CaCDR2, flow cytometry, cherry pick 1, singleplex | Nile Red retention | AID 588520, 2011 | hit rate 4% among 1,700 | shares compounds with Efflux pump inh | Nile Red retention ratio vs DMSO, % at 10 µM; in the data active = Nile Red retention ratio vs DMSO above about 190%;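 also: higher ratio means more blocking of Cdr2 efflux of the dye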
CaCdr1 efflux inh – inhibitors of Candida albicans Cdr1 efflux pump, confirmation, S. cerevisiae AD/CaCDR1, flow cytometry, cherry pick 1, singleplex; hit rate 1% among 1,700; inhibition, % at 10 µM; shares compounds with Efflux pump inh; AID 588522, 2011; Nile Red efflux;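 active = inhibition above the screen-wide mean plus twice its standard deviation, cut at about 32% in these data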
Active calls of the source: *; · = no result shown.

SMILES	Efflux pump inh	MEKK2wt PB1 HTS	MEKK3 PB1 HTS	ABCG2 block	MEKK2mut PB1 HTS	ABCB1 block	Yeast cmpd fluor	Mdr1 pump inh	CaCdr2 efflux inh	CaCdr1 efflux inh
Cc1nn(Cc2cccc(C(=O)O)c2)c(C)c1[N+](=O)[O-]	0	102	106	·	9	·	·	·	·	·
CC(C)(C)c1nnc(NC(=O)COc2ccc3c(c2)OCO3)s1	0	·	·	·	·	·	112	0	97	0
COc1cc(N)ccc1Cc1ccc(N)cc1OC	0.5*	104	103	-1	-1	0	101	0	114	0
COc1ccc(S(=O)(=O)N2CCOC2CNC(=O)C(=O)NCc2ccccc2Cl)cc1 (centres undefined)	-3	112	104	·	9	·	98	0	101	0
COc1cccc(-c2sc3ccc(OC)cc3c2-c2ccc(OCCN(C)C)cc2)c1	187*	·	·	·	·	·	108	1	228*	0
CNC[C@@H](C)NC[C@@H](Cc1ccccc1)NCCc1ccccc1	0	131	110	·	5	·	·	·	·	·
Cc1cc(Cl)ccc1NC(=O)CCCN1C(=O)CCC1=O	0	104	102	1	4	0	·	·	·	·
O=C(Nc1ccc(NC(=O)c2ccc(Cl)cc2Cl)cc1)c1cccs1	1.3*	100	99	·	5	·	98	0	85	0
COc1ccc(C(=O)CN2C(=O)NC3(CCCCCC3)C2=O)cc1	6.2*	98	100	·	-3	·	99	0	104	0
O=C(NCCCN1CCOCC1)c1cccc(S(=O)(=O)N2CCOCC2)c1	106*	·	·	·	·	·	103	0	104	0
CC(/C=C1\SC(=S)N(NS(=O)(=O)c2ccc(C)cc2)C1=O)=C\c1ccccc1	0	98	100	·	-2	·	109	0	104	0
Cc1ccc(Cn2nnc3c(=O)[nH]c(C4CCN(S(=O)(=O)c5ccc(F)cc5)CC4)nc32)cc1	0	·	·	13	·	0	100	0	116	0
CC(C)NS(=O)(=O)c1ccc(OCC(=O)Nc2ccc(F)cc2F)cc1	-4	84	81	2	-1	0	·	·	·	·
CCc1nnc(NS(=O)(=O)c2ccc(NC(=S)NC(=O)/C=C/c3ccccc3)cc2)s1	5.8*	91	83	-7	-2	-1	113	0	123	0
O=C(NC(=S)Nc1ccccc1)c1cncc(C#Cc2ccccc2)c1	0	101	103	·	-2	·	·	·	·	·
Cc1cc(C(=O)NNC(=O)NC(C)C)no1	0	99	102	·	6	·	·	·	·	·
c1ccc2nc3c(nc2c1)OCC1CCCCN31 (centres undefined)	0.8*	99	101	·	-2	·	95	0	96	0
COc1ccnc(Oc2ccccc2)c1C(N)=O	0	97	98	6	1	0	·	·	·	·
COc1ccccc1-c1sc2ccccc2c1-c1ccc(OCCN2CCOCC2)cc1	0	·	·	·	·	·	109	0	100	0
COc1ccc(N)cc1C#N	0.7*	104	104	2	1	0	100	0	108	0
Cn1c(=O)c(C#N)c(-c2ccc(F)cc2)c2cc(C(=O)c3cc(Cl)cc(Cl)c3O)cnc21	0.3*	116	123	·	21	·	92	0	106	0
CC1(C)CC(=O)C2=C(C1)Nc1[nH]c(=S)[nH]c(=O)c1C2c1ccccc1 (centres undefined)	0	102	106	-3	-1	-1	·	·	·	·
CC(=O)N1CC=CC1(CC(C)C)C(=O)NCCN1CCOCC1 (centres undefined)	0	96	104	0	3	1	·	·	·	·
CCOC(=O)C(NC(=O)CC)(Nc1ccccc1)C(F)(F)F (centres undefined)	5.5*	97	95	10	-1	1	93	0	94	0
Cc1ccc(S(=O)(=O)c2ccc(Cl)cc2)cc1S(=O)(=O)N(C)CC(=O)O	15*	100	102	-4	3	0	101	0	98	0
SMILES	Efflux pump inh	MEKK2wt PB1 HTS	MEKK3 PB1 HTS	ABCG2 block	MEKK2mut PB1 HTS	ABCB1 block	Yeast cmpd fluor	Mdr1 pump inh	CaCdr2 efflux inh	CaCdr1 efflux inh
CCOc1ccc(NC(=O)CN(C)CC(=O)Nc2ccc(F)c(F)c2F)cc1OCC	0	100	105	6	-3	1	·	·	·	·
O=C(O)Cc1ccc(NC(=O)c2ccc(NC(=O)c3ccco3)cc2)cc1	11*	104	104	-4	7	-1	107	0	100	0
Cc1ccc(CSc2nc3c(c(=O)[nH]2)CCC3)cc1	0	107	109	1	10	0	·	·	·	·
COc1ccc([N+](=O)[O-])cc1N(CC(=O)NCC1CCCO1)S(C)(=O)=O (centres undefined)	0	105	103	10	-1	0	·	·	·	·
CCCCNC(=O)C(Cc1ccccc1)NS(=O)(=O)c1ccc2c(c1)c(=O)n(C)c(=O)n2C (centres undefined)	1.8*	111	109	3	12	1	100	0	87	0
CCCCCCCC(=O)Nc1cc(C(=O)NCCC)ccc1N1CCC2(CC1)CC(c1ccccc1)=NO2	0.9*	91	98	·	-6	·	117	0	116	0
O=C(Cc1ccc(Br)cc1)OCC(=O)c1ccc[nH]1	0	·	·	·	·	·	·	·	·	·
CC(=O)C1=C(O)C(=O)N(c2ccc(S(=O)(=O)Nc3nccs3)cc2)C1c1ccc(F)cc1 (centres undefined)	0	99	98	·	-5	·	·	·	·	·
